# Test results as given in ChEMBL document CHEMBL4145680, “Tau-Centric Multitarget Approach for Alzheimer's Disease: Development of First-in-Class Dual Glycogen Synthase Kinase 3β and Tau-Aggregation Inhibitors” (J Med Chem, 2018).
# The source made the active and inactive calls.
# Tests used:
# [1] = target: T1, Glycogen synthase kinase-3 beta (Homo sapiens, UniProt P49841); assay: Inhibition of GSK3beta (unknown origin) at 10 uM using GS-2 peptide substrate incubated for 30 mins by kinase-Glo luminescent assay
# Summary of the method: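 Human recombinant GSK-3β, 20 ng, in 50 mM HEPES pH 7.5 with 1 mM EDTA, 1 mM EGTA and Mg acetate. Substrate prephosphorylated GS-2 peptide 25 µM with 1 µM ATP; DMSO ≤1%. Incubated 30 min at 30 °C, then Kinase-Glo luminescence read after 10 min. Activity scaled between no-inhibitor and full-inhibition reference controls.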
# Target sequence in this assay (P49841 whole entry, looked up): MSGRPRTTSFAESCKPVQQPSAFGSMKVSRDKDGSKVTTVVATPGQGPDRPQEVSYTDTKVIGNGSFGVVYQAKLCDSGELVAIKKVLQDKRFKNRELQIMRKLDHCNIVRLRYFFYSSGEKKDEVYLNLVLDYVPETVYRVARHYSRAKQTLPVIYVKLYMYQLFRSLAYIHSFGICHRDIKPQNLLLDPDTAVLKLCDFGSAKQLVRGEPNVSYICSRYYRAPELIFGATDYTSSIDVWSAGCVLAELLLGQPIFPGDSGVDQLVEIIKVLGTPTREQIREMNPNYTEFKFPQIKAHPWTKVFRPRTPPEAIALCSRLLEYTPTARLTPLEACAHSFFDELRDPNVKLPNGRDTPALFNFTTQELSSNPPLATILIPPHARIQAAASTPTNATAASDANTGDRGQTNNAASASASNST
# [2] = target: T1, Glycogen synthase kinase-3 beta; assay: Inhibition of GSK3beta (unknown origin) using GS-2 peptide substrate incubated for 30 mins by kinase-Glo luminescent assay
# Summary of the method: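 Human recombinant GSK-3β, 20 ng, in 50 mM HEPES pH 7.5 with 1 mM EDTA, 1 mM EGTA and Mg acetate. Incubated 30 min at 30 °C, then Kinase-Glo luminescence read after 10 min. Activity scaled between no-inhibitor and full-inhibition reference controls.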
# Target sequence in this assay (P49841 whole entry): as the sequence (P49841 whole entry, looked up) above
# [3] = test system: Cerebellar granule neurone; assay: Neurotoxicity in rat primary cerebellar granule neurons assessed as reduction in cell viability at 5 uM incubated for 24 hrs by MTT assay; format: toxicity
# Summary of the method: (§1)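 Cerebellar granule neurons from 7-day-old rat pups, plated on poly-L-lysine at 3 × 10^5 cells/well in BME with FBS and 25 mM KCl. Cytosine arabinoside 10 µM added at 16 h. At 7 days in vitro, switched to serum-free BME with 25 mM KCl and treated 24 h at 0, 5, 25 or 50 µM. MTT 0.1 mg/mL for 20 min at 37 °C, A570. Mean ± SE of ≥3 experiments in triplicate, as % of control.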
# [4] = Permeability in pH 7.4 PBS incubated for 2.5 hrs by PAMPA-BBB assay; format: ADME; details: read-out: permeability
# Summary of the method: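 PAMPA-BBB: donor filter coated with porcine brain lipid in dodecane (20 mg/mL). Compounds in PBS pH 7.4/EtOH 70:30, acceptor filled with the same. Sandwich incubated 2.5 h at 25 °C, then donor and acceptor concentrations measured by UV at 3–5 wavelengths, 3 wells, two runs. Ten reference drugs included for validation.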
# [5] = Hepatotoxicity in human HepG2 cells assessed as reduction in cell viability incubated for 24 hrs by MTT assay; format: toxicity, cell-based; details: hepg2, 24 h
# Summary of the method: (§2)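 HepG2 cells grown in DMEM with 10% FBS at 37 °C, 5% CO2, seeded at 0.5 × 10^5 cells/well and left 24 h. Exposed in serum-free DMEM for 24 h (concentrations listed as 0, 10, 25, 50 µM; elsewhere 0, 5, 25, 50 µM). MTT 0.1 mg/mL for 10 min at 37 °C in the dark. Formazan dissolved in Tris/Triton X-100, A570. Mean ± SE of ≥3 experiments in triplicate; reported as % of control.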
# [6] = target: CDC7/DBF4 (Cell division cycle 7-related protein kinase/Activator of S phase kinase) (Homo sapiens) (UniProt Q9UBU7+O00311); assay: Inhibition of CDC7/Dbf4 (unknown origin) at 10 uM incubated for 60 mins by Kinase-Glo assay; format: protein-complex assay; details: in the assay text read “ADP-Glo assay” for “Kinase-Glo assay”
# Chain of CDC7/DBF4 (Cell division cycle 7-related protein kinase/Activator of S phase kinase) (Homo sapiens) (O00311 whole entry, looked up): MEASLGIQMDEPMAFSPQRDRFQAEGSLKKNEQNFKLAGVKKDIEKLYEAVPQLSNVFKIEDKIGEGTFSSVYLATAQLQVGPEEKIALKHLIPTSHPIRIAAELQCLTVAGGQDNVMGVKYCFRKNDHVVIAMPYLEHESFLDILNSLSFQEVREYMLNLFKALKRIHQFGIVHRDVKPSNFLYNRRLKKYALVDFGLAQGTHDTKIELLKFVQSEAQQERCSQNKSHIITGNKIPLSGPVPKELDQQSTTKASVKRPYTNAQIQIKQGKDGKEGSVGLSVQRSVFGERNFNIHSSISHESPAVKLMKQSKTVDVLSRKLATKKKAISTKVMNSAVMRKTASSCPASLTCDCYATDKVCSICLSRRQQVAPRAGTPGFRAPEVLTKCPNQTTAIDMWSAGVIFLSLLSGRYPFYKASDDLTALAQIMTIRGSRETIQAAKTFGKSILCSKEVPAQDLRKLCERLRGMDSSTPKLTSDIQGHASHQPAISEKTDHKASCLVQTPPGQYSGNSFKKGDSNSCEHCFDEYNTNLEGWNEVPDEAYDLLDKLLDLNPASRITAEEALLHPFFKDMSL
# Chain of CDC7/DBF4 (Cell division cycle 7-related protein kinase/Activator of S phase kinase) (Homo sapiens) (Q9UBU7 whole entry, looked up): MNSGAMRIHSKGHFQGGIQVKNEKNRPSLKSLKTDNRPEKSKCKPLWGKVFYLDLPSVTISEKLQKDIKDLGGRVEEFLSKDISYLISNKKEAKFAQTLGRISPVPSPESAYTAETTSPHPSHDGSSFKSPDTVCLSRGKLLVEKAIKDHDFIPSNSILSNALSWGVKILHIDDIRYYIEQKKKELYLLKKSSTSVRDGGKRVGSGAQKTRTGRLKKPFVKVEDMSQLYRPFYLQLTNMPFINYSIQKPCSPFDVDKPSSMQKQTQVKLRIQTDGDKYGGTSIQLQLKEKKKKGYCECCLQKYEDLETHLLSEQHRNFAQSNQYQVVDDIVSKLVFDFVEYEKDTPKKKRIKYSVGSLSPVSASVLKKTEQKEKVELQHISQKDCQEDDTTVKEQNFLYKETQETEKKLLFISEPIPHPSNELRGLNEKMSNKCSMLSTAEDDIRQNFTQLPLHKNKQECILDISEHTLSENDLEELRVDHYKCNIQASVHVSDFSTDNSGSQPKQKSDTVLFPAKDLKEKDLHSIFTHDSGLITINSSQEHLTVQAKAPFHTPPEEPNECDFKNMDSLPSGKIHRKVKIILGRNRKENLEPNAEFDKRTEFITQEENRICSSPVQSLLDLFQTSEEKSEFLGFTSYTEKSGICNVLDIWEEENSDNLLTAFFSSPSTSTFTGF
# Summary of the method: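 CDC7/DBF4 enzyme, 25 ng/well, with 10 µM ATP (final) and PDKtide substrate. Incubated 60 min at room temperature. ADP-Glo reagent added for 40 min, then detection reagent for 30 min, and luminescence read. Inhibition calculated relative to the no-inhibitor maximum.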
# [7] = target: T1, Glycogen synthase kinase-3 beta; assay: Competitive inhibition of GSK3beta (unknown origin) at 10 uM using fixed level of GS-2 peptide substrate and varying ATP levels incubated for 30 mins by kinase-Glo luminescent assay
# Summary of the method: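 Human recombinant GSK-3β, 20 ng per reaction, in HEPES pH 7.5 buffer with EDTA, EGTA and Mg acetate. GS-2 prephosphorylated peptide held at 25 µM; ATP varied from 1 to 50 µM along with inhibitor level. 30 min at 30 °C, then Kinase-Glo luminescence read after 10 min. Lineweaver–Burk double-reciprocal analysis; means of two experiments, each run in triplicate.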
# Target sequence in this assay (P49841 whole entry, looked up): as the sequence (P49841 whole entry, looked up) above
# [8] = target: Casein kinase I isoform epsilon (Homo sapiens) (UniProt P49674); assay: Inhibition of human recombinant CK1epsilon at 10 uM incubated for 60 mins by Kinase-Glo assay
# Chain of Casein kinase I isoform epsilon (Homo sapiens) (P49674 whole entry, looked up, canonical isoform): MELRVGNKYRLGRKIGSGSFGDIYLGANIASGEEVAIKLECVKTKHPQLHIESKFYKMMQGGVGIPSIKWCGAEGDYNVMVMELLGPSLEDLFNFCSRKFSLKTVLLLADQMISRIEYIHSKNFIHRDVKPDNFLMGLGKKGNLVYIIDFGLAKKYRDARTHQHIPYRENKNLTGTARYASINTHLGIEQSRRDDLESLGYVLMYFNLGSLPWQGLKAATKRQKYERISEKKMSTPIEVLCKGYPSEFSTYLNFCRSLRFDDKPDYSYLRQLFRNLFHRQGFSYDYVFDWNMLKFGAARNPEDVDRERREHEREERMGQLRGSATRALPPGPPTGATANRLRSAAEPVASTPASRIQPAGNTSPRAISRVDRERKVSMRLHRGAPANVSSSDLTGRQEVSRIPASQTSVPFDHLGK
# Summary of the method: (§3)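 Human recombinant CK1δ or CK1ε, 16 ng, in 50 mM HEPES pH 7.5 with 10 mM MgCl2, 1 mM EGTA and Brij-35. Substrate 0.1% casein with 4 µM ATP; compound diluted to 10 µM before addition, DMSO ≤1%. Incubated 60 min at 30 °C, then Kinase-Glo luminescence read. Inhibition relative to no-inhibitor activity; mean of two experiments.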
# [9] = test system: Cerebellar granule neurone; assay: Neurotoxicity in rat primary cerebellar granule neurons assessed as reduction in cell viability at 50 uM incubated for 24 hrs by MTT assay; format: toxicity; summary of the method: as §1
# [10] = target: T1, Glycogen synthase kinase-3 beta; assay: Inhibition of GSK3beta (unknown origin) pre-incubated for 30 mins followed by ULight-GS (Ser641/pSer657) peptide substrate addition and measured after 1 hr by TR-FRET assay
# Target sequence in this assay (P49841 whole entry): as the sequence (P49841 whole entry, looked up) above
# [11] = target: Casein kinase I isoform delta (Homo sapiens) (UniProt P48730); assay: Inhibition of human recombinant CK1delta at 10 uM incubated for 60 mins by Kinase-Glo assay; summary of the method: as §3
# Chain of Casein kinase I isoform delta (Homo sapiens) (P48730 whole entry, looked up, canonical isoform): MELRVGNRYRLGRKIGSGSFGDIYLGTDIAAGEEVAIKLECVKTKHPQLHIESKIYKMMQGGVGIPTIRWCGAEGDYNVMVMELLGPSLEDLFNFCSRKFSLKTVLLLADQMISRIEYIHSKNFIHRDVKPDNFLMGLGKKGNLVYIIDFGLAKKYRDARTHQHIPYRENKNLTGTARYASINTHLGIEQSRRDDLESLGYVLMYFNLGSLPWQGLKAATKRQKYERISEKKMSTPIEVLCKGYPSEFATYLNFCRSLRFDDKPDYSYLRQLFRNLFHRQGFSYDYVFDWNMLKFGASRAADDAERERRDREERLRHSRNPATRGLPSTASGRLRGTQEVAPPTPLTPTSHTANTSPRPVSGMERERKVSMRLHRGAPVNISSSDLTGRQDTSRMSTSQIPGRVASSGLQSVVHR
# [12] = test system: Cerebellar granule neurone; assay: Neurotoxicity in rat primary cerebellar granule neurons assessed as reduction in cell viability at 5 to 25 uM incubated for 24 hrs by MTT assay; format: toxicity; summary of the method: as §1
# [13] = Inhibition of AcPHF6 peptide aggregation in pH 7.4 phosphate buffer at 10 uM by atomic force microscopy
# Summary of the method: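 AcPHF6 500 µM in water diluted to 50 µM in 50 mM phosphate pH 7.4, ±10 µM compound, no ThT. Incubated 80 min at 25 °C with 10 s shaking at 400 rpm each minute. Ultrafiltered (30 kDa cut-off), buffer exchanged to water, and the retained high-MW fraction adsorbed on mica. Imaged by PeakForce tapping-mode AFM.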
# [14] = target: T1, Glycogen synthase kinase-3 beta; assay: Inhibition of okadaic acid-induced GSK-3beta-mediated tau hyperphosphorylation in human SH-SY5Y cells assessed as increase in cell viability pre-incubated for 1 hr before okadaic acid stimulation for 24 hrs by MTT assay; format: cell-based
# Summary of the method: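 SH-SY5Y cells grown in DMEM with 10% FBS, seeded at 60000 per well and used 48 h later. Compound given 1 h before 30nM okadaic acid, then 24 h incubation. Viability by MTT, 0.5mg/mL for at least 4 h, formazan dissolved in DMSO, absorbance at 595 nm. Expressed relative to control (=100); n=6 from three independent experiments.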
# Target sequence in this assay (P49841 whole entry, looked up): as the sequence (P49841 whole entry, looked up) above
# [15] = Hepatotoxicity in human HepG2 cells assessed as reduction in cell viability at 5 to 50 uM incubated for 24 hrs by MTT assay; format: toxicity, cell-based; details: hepg2, 24 h; summary of the method: as §2
# [16] = target: T1, Glycogen synthase kinase-3 beta; assay: Inhibition of GSK3beta (unknown origin) at 10 uM
# Summary of the method: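 Human recombinant GSK-3β (20 ng) with 25 µM GS-2 prephosphorylated peptide and 1 µM ATP in 50 mM HEPES pH 7.5, 1 mM EDTA, 1 mM EGTA, Mg acetate. DMSO at most 1%. 30 min at 30 °C; reaction stopped with Kinase-Glo, luminescence read after 10 min. Activity scaled between no inhibitor and full inhibition by a reference inhibitor.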
# Target sequence in this assay (P49841 whole entry, looked up): as above
# [17] = Inhibition of AcPHF6 peptide aggregation in pH 7.4 phosphate buffer at 20 uM by CD Spectroscopy
SMILES,inhibition [1] [%],IC50 [2] [µM],other results
O=C1NC(=O)/C(=C/c2ccncc2)S1,> 50,1.42,
O=C1NC(=O)/C(=C/c2ccccc2O)S1,< 50,> 10,
O=C1NC(=O)/C(=C/c2ccc(-c3ccccc3)cc2)S1,< 50,> 10,
O=C1NC(=O)/C(=C/c2cccc(O)c2)S1,< 50,> 10,
O=C1NC(=O)/C(=C/C=C/c2ccccc2)S1,< 50,> 10,
COc1cc(/C=C2\SC(=O)NC2=O)cc2c1OCO2,< 50,> 10,
O=C1NC(=O)/C(=C/c2ccc3ccccc3c2)S1,< 50,> 10,
CN(C)c1cccc(/C=C2\SC(=O)NC2=O)c1,> 50,8.54,Activity [3]: Toxic; Papp at 2.5 h [4]: > 3.07 ×10⁻⁶ cm/s; Activity [5]: Dose-dependent effect
O=C1NC(=O)/C(=C/c2ccccc2OCc2ccccc2)S1,< 50,> 10,
O=C1NC(=O)/C(=C/c2ccccc2)S1,< 50,> 10,
O=C1NC(=O)/C(=C/c2ccc(F)cc2)S1,< 50,> 10,
O=C1NC(=O)/C(=C/c2c(-c3ccccc3)[nH]c3ccccc23)S1,> 50,6.03,
Cn1c(/C=C2\SC(=O)NC2=O)nc2ccccc21,< 50,> 10,
O=C1NC(=O)/C(=C/c2ccccn2)S1,< 50,> 10,
O=C1NC(=O)/C(=C/c2cc3ccccc3o2)S1,< 50,> 10,
O=C1NC(=O)/C(=C/c2cc3ccccc3nc2Cl)S1,> 50,6.13,
O=C1NC(=O)/C(=C/c2ccc3c(c2)OCCO3)S1,> 50,7.01,
COc1ccc(/C=C2\SC(=O)NC2=O)c(O)c1,> 50,7.08,

SMILES,inhibition [1] [%],IC50 [2] [µM],other results
COc1ccc2[nH]cc(/C=C3\SC(=O)NC3=O)c2c1,< 50,> 10,
O=C1NC(=O)/C(=C/c2c[nH]c3ccccc23)S1,> 50,4.93,inhibition [6]: inactive; inhibition [7]: Active; Papp at 2.5 h [4]: > 3.07 ×10⁻⁶ cm/s; inhibition [8]: inactive; Activity [9]: Toxic; IC50 [10]: 21 µM; inhibition [11]: inactive; Activity [12]: Non-Toxic; inhibition [13]: Active; inhibition [14]: Active; Activity [15]: Non-Toxic; inhibition [16]: 95%; inhibition [17]: Active
CN(C)c1ccccc1/C=C1\SC(=O)NC1=O,> 50,9.22,Activity [3]: Toxic; Papp at 2.5 h [4]: > 3.07 ×10⁻⁶ cm/s; Activity [5]: Dose-dependent effect
CN(C)c1ccc(/C=C2\SC(=O)NC2=O)cc1,< 50,> 10,
O=C1NC(=O)/C(=C/c2ccccc2F)S1,< 50,> 10,
COc1ccc2nc(Cl)c(/C=C3\SC(=O)NC3=O)cc2c1,> 50,3.55,
O=C1NC(=O)/C(=C/c2ccc(O)cc2)S1,> 50,8.99,
O=C1NC(=O)/C(=C/c2cccs2)S1,> 50,7.99,
CN(C)c1ccc(/C=C/C=C2\SC(=O)NC2=O)cc1,< 50,> 10,
O=C1NC(=O)/C(=C/c2cccnc2)S1,> 50,8.75,
O=C1NC(=O)/C(=C/c2cc3ccccc3s2)S1,> 50,7.47,Activity [3]: Toxic; Papp at 2.5 h [4]: > 3.07 ×10⁻⁶ cm/s; Activity [15]: Non-Toxic
O=C1NC(=O)/C(=C/c2ccco2)S1,< 50,> 10,
O=C1NC(=O)/C(=C/c2cccc(F)c2)S1,,> 10,
CCc1ccc(CCOc2ccc(CC3SC(=O)NC3=O)cc2)nc1 (stereo not given) [PIOGLITAZONE],,,Activity [3]: Toxic; Activity [5]: Dose-dependent effect
O=C1NC(=O)/C(=C/c2ccc(O)c([N+](=O)[O-])c2)S1,> 50,9.22,
O=C1NC(=O)/C(=C/c2c3ccccc3cc3ccccc23)S1,< 50,> 10,
COc1cc(/C=C2\SC(=O)NC2=O)ccc1O,> 50,,
